Test results as given in ChEMBL document CHEMBL1151428, “Capability of 11 antipneumococcal antibiotics to select for resistance by multistep and single-step methodologies” (2007).
≈ marks a conversion by molar mass, not a printed value.

Key:
Format in all cases: functional
Streptococcus pneumoniae [1] = assay: Antimicrobial activity against drug-resistant Streptococcus pneumoniae isolate 3676 after 50 passages by multi-step resistance selection technique
In short: (§1)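 Daily serial passage in broth at subinhibitory drug levels: 1 ml cation-adjusted Mueller-Hinton broth with 5% lysed horse blood; fresh broth for tigecycline. Each day 10 μl inoculum taken from the tube one to two dilutions below MIC matching growth-control turbidity, used to set next MIC. Continued until ≥8-fold MIC rise, minimum 14, maximum 50 passages; MIC read by macrodilution.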

Streptococcus pneumoniae [2] = assay: Antimicrobial activity against drug-resistant Streptococcus pneumoniae isolate 3665 after 38 passages with moxifloxacin measured after 10 antibiotic-free subculture by multi-step resistance selection technique
Streptococcus pneumoniae [3] = assay: Antimicrobial activity against drug-resistant Streptococcus pneumoniae isolate 3009 after 19 passages by multi-step resistance selection technique
In short: (§2)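 Daily serial passage in subinhibitory drug levels in 1 ml cation-adjusted Mueller-Hinton broth with 5% lysed horse blood; fresh broth for tigecycline. Each day, 10 μl were taken from the tube one to two dilutions below the MIC whose turbidity matched the growth control, and used to set the next MIC. […] MIC by macrodilution.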

Streptococcus pneumoniae [4] = assay: Antimicrobial activity against drug-resistant Streptococcus pneumoniae isolate 2527 after 50 passages by multi-step resistance selection technique; in short: as §2
Streptococcus pneumoniae [5] = assay: Antimicrobial activity against drug-resistant Streptococcus pneumoniae isolate 3676 after 50 passages with moxifloxacin measured after 10 antibiotic-free subculture by multi-step resistance selection technique
Streptococcus pneumoniae [6] = assay: Antimicrobial activity against drug-resistant Streptococcus pneumoniae isolate 2527 by NCCLS M7-A7 method
Streptococcus pneumoniae [7] = assay: Antimicrobial activity against drug-resistant Streptococcus pneumoniae isolate 1076 after 35 passages by multi-step resistance selection technique; in short: as §2
Streptococcus pneumoniae [8] = assay: Antimicrobial activity against drug-resistant Streptococcus pneumoniae isolate 2527 after 14 passages with gemifloxacin measured after 10 antibiotic-free subculture by multi-step resistance selection technique
In short: (§3)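 Mutants selected by daily broth passage in subinhibitory drug in cation-adjusted Mueller-Hinton broth with 5% lysed horse blood. Stability was tested by 10 daily passages on blood agar without antibiotic, then macrodilution MIC.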

Streptococcus pneumoniae [9] = assay: Antimicrobial activity against drug-resistant Streptococcus pneumoniae isolate 1076 after 14 passages with Telithromycin measured after 10 antibiotic-free subculture by multi-step resistance selection technique; in short: as §3
Streptococcus pneumoniae [10] = assay: Antimicrobial activity against drug-resistant Streptococcus pneumoniae isolate 3243 after 20 passages by multi-step resistance selection technique; in short: as §2
Streptococcus pneumoniae [11] = assay: Antimicrobial activity against drug-resistant Streptococcus pneumoniae isolate 1076 by NCCLS M7-A7 method
Streptococcus pneumoniae [12] = assay: Antimicrobial activity against drug-resistant Streptococcus pneumoniae isolate 3009 after 21 passages with gemifloxacin measured after 10 antibiotic-free subculture by multi-step resistance selection technique; in short: as §3
Streptococcus pneumoniae [13] = assay: Antimicrobial activity against drug-resistant Streptococcus pneumoniae isolate 3665 after 38 passages by multi-step resistance selection technique; in short: as §1
Streptococcus pneumoniae [14] = assay: Antimicrobial activity against drug-resistant Streptococcus pneumoniae isolate 24 after 14 passages with Telithromycin measured after 10 antibiotic-free subculture by multi-step resistance selection technique; in short: as §3
Streptococcus pneumoniae [15] = assay: Antimicrobial activity against drug-resistant Streptococcus pneumoniae isolate 1077 after 49 passages with clindamycin measured after 10 antibiotic-free subculture by multi-step resistance selection technique
Streptococcus pneumoniae [16] = assay: Antimicrobial activity against drug-resistant Streptococcus pneumoniae isolate 1077 by NCCLS M7-A7 method
Streptococcus pneumoniae [17] = assay: Antimicrobial activity against drug-resistant Streptococcus pneumoniae isolate 3243 after 29 passages with Telithromycin measured after 10 antibiotic-free subculture by multi-step resistance selection technique; in short: as §3
Streptococcus pneumoniae [18] = assay: Antimicrobial activity against drug-resistant Streptococcus pneumoniae isolate 3665 by NCCLS M7-A7 method
Streptococcus pneumoniae [19] = assay: Antimicrobial activity against drug-resistant Streptococcus pneumoniae isolate 1635 after 14 passages by multi-step resistance selection technique; in short: as §2
Streptococcus pneumoniae [20] = assay: Antimicrobial activity against drug-resistant Streptococcus pneumoniae isolate 3243 after 33 passages with azithromycin measured after 10 antibiotic-free subculture by multi-step resistance selection technique; in short: as §3
Streptococcus pneumoniae [21] = assay: Antimicrobial activity against drug-resistant Streptococcus pneumoniae isolate 3243 after 20 passages with moxifloxacin measured after 10 antibiotic-free subculture by multi-step resistance selection technique; in short: as §3
Streptococcus pneumoniae [22] = assay: Antimicrobial activity against drug-resistant Streptococcus pneumoniae isolate 3665 after 14 passages with Telithromycin measured after 10 antibiotic-free subculture by multi-step resistance selection technique
Streptococcus pneumoniae [23] = assay: Antimicrobial activity against drug-resistant Streptococcus pneumoniae isolate 24 after 50 passages with moxifloxacin measured after 10 antibiotic-free subculture by multi-step resistance selection technique; in short: as §3
Streptococcus pneumoniae [24] = assay: Antimicrobial activity against drug-resistant Streptococcus pneumoniae isolate 3665 after 50 passages by multi-step resistance selection technique; in short: as §1
Streptococcus pneumoniae [25] = assay: Antimicrobial activity against drug-resistant Streptococcus pneumoniae isolate 3009 by NCCLS M7-A7 method
Streptococcus pneumoniae [26] = assay: Antimicrobial activity against drug-resistant Streptococcus pneumoniae isolate 3274 by NCCLS M7-A7 method
Streptococcus pneumoniae [27] = assay: Antimicrobial activity against drug-resistant Streptococcus pneumoniae isolate 3009 after 19 passages with moxifloxacin measured after 10 antibiotic-free subculture by multi-step resistance selection technique; in short: as §3
Streptococcus pneumoniae [28] = assay: Antimicrobial activity against drug-resistant Streptococcus pneumoniae isolate 3243 after 41 passages with clarithromycin measured after 10 antibiotic-free subculture by multi-step resistance selection technique
Streptococcus pneumoniae [29] = assay: Antimicrobial activity against drug-resistant Streptococcus pneumoniae isolate 3274 after 48 passages with Telithromycin measured after 10 antibiotic-free subculture by multi-step resistance selection technique; in short: as §3
Streptococcus pneumoniae [30] = assay: Antimicrobial activity against drug-resistant Streptococcus pneumoniae isolate 2527 after 20 passages with azithromycin measured after 10 antibiotic-free subculture by multi-step resistance selection technique; in short: as §3
Streptococcus pneumoniae [31] = assay: Antimicrobial activity against drug-resistant Streptococcus pneumoniae isolate 1635 after 14 passages with azithromycin measured after 10 antibiotic-free subculture by multi-step resistance selection technique; in short: as §3
Streptococcus pneumoniae [32] = assay: Antimicrobial activity against drug-resistant Streptococcus pneumoniae isolate 3665 after 26 passages with clarithromycin measured after 10 antibiotic-free subculture by multi-step resistance selection technique
Streptococcus pneumoniae [33] = assay: Antimicrobial activity against drug-resistant Streptococcus pneumoniae isolate 2527 after 20 passages by multi-step resistance selection technique
Streptococcus pneumoniae [34] = assay: Antimicrobial activity against drug-resistant Streptococcus pneumoniae isolate 37 after 14 passages with Telithromycin measured after 10 antibiotic-free subculture by multi-step resistance selection technique
Streptococcus pneumoniae [35] = assay: Antimicrobial activity against drug-resistant Streptococcus pneumoniae isolate 1076 after 35 passages with moxifloxacin measured after 10 antibiotic-free subculture by multi-step resistance selection technique; in short: as §3
Streptococcus pneumoniae [36] = assay: Antimicrobial activity against drug-resistant Streptococcus pneumoniae isolate 1077 after 29 passages with azithromycin measured after 10 antibiotic-free subculture by multi-step resistance selection technique; in short: as §3
Streptococcus pneumoniae [37] = assay: Antimicrobial activity against drug-resistant Streptococcus pneumoniae isolate 3243 after 33 passages by multi-step resistance selection technique; in short: as §2
Streptococcus pneumoniae [38] = assay: Antimicrobial activity against drug-resistant Streptococcus pneumoniae isolate 3009 after 18 passages with levofloxacin measured after 10 antibiotic-free subculture by multi-step resistance selection technique; in short: as §3
Streptococcus pneumoniae [39] = assay: Antimicrobial activity against drug-resistant Streptococcus pneumoniae isolate 1635 after 49 passages with clarithromycin measured after 10 antibiotic-free subculture by multi-step resistance selection technique
Streptococcus pneumoniae [40] = assay: Antimicrobial activity against drug-resistant Streptococcus pneumoniae isolate 24 by NCCLS M7-A7 method
Streptococcus pneumoniae [41] = assay: Antimicrobial activity against drug-resistant Streptococcus pneumoniae isolate 37 by NCCLS M7-A7 method
Streptococcus pneumoniae [42] = assay: Antimicrobial activity against drug-resistant Streptococcus pneumoniae isolate 1635 after 14 passages with clindamycin measured after 10 antibiotic-free subculture by multi-step resistance selection technique
Streptococcus pneumoniae [43] = assay: Antimicrobial activity against drug-resistant Streptococcus pneumoniae isolate 3413 by NCCLS M7-A7 method
Streptococcus pneumoniae [44] = assay: Antimicrobial activity against drug-resistant Streptococcus pneumoniae isolate 1077 after 15 passages with Telithromycin measured after 10 antibiotic-free subculture by multi-step resistance selection technique; in short: as §3
Streptococcus pneumoniae [45] = assay: Antimicrobial activity against drug-resistant Streptococcus pneumoniae isolate 3676 after 14 passages with Telithromycin measured after 10 antibiotic-free subculture by multi-step resistance selection technique
Streptococcus pneumoniae [46] = assay: Antimicrobial activity against drug-resistant Streptococcus pneumoniae isolate 3009 after 25 passages with clarithromycin measured after 10 antibiotic-free subculture by multi-step resistance selection technique
Streptococcus pneumoniae [47] = assay: Antimicrobial activity against drug-resistant Streptococcus pneumoniae isolate 3274 after 50 passages by multi-step resistance selection technique
In short: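 Daily serial passage in subinhibitory drug levels in 1 ml cation-adjusted Mueller-Hinton broth with 5% lysed horse blood; fresh broth for tigecycline. Each day, 10 μl were taken from the tube one to two dilutions below the MIC whose turbidity matched the growth control, and used to set the next MIC. MIC by macrodilution.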

Streptococcus pneumoniae [48] = assay: Antimicrobial activity against drug-resistant Streptococcus pneumoniae isolate 1635 by NCCLS M7-A7 method
Streptococcus pneumoniae [49] = assay: Antimicrobial activity against drug-resistant Streptococcus pneumoniae isolate 3676 after 44 passages with clarithromycin measured after 10 antibiotic-free subculture by multi-step resistance selection technique
Streptococcus pneumoniae [50] = assay: Antimicrobial activity against drug-resistant Streptococcus pneumoniae isolate 3243 by NCCLS M7-A7 method
Streptococcus pneumoniae [51] = assay: Antimicrobial activity against drug-resistant Streptococcus pneumoniae isolate 3413 after 30 passages with Telithromycin measured after 10 antibiotic-free subculture by multi-step resistance selection technique; in short: as §3
Streptococcus pneumoniae [52] = assay: Antimicrobial activity against drug-resistant Streptococcus pneumoniae isolate 3676 by NCCLS M7-A7 method
Streptococcus pneumoniae [53] = assay: Antimicrobial activity against drug-resistant Streptococcus pneumoniae isolate 1077 after 29 passages by multi-step resistance selection technique; in short: as §2

COc1c(N2C[C@@H]3CCCN[C@@H]3C2)c(F)cc2c(=O)c(C(=O)O)cn(C3CC3)c12 [MOXIFLOXACIN]
MIC (Streptococcus pneumoniae [1]): 8 µg/mL (≈ 19.9 µM)
MIC (Streptococcus pneumoniae [2]): 1 µg/mL (≈ 2.49 µM)
MIC (Streptococcus pneumoniae [3]): 2 µg/mL (≈ 4.98 µM)
MIC (Streptococcus pneumoniae [4]): 8 µg/mL (≈ 19.9 µM)
MIC (Streptococcus pneumoniae [5]): 8 µg/mL (≈ 19.9 µM)
MIC (Streptococcus pneumoniae [6]): 2 µg/mL (≈ 4.98 µM)
MIC (Streptococcus pneumoniae [7]): 8 µg/mL (≈ 19.9 µM)
MIC (Streptococcus pneumoniae [8]): 8 µg/mL (≈ 19.9 µM)
MIC (Streptococcus pneumoniae [9]): 1 µg/mL (≈ 2.49 µM)
MIC (Streptococcus pneumoniae [10]): 1 µg/mL (≈ 2.49 µM)
MIC (Streptococcus pneumoniae [11]): 1 µg/mL (≈ 2.49 µM)
MIC (Streptococcus pneumoniae [12]): 2 µg/mL (≈ 4.98 µM)
MIC (Streptococcus pneumoniae [13]): 1 µg/mL (≈ 2.49 µM)

CC[C@H]1OC(=O)[C@H](C)[C@@H](O[C@H]2C[C@@](C)(OC)[C@@H](O)[C@H](C)O2)[C@H](C)[C@@H](O[C@@H]2O[C@H](C)C[C@H](N(C)C)[C@H]2O)[C@](C)(O)C[C@@H](C)CN(C)[C@H](C)[C@@H](O)[C@]1(C)O [AZITHROMYCIN]
MIC (Streptococcus pneumoniae [14]): > 64 µg/mL
MIC (Streptococcus pneumoniae [15]): > 64 µg/mL
MIC (Streptococcus pneumoniae [16]): 0.03 µg/mL (≈ 0.0401 µM)
MIC (Streptococcus pneumoniae [1]): 8 µg/mL (≈ 10.7 µM)
MIC (Streptococcus pneumoniae [17]): > 64 µg/mL
MIC (Streptococcus pneumoniae [18]): 8 µg/mL (≈ 10.7 µM)
MIC (Streptococcus pneumoniae [19]): > 64 µg/mL
MIC (Streptococcus pneumoniae [20]): 0.5 µg/mL (≈ 0.668 µM)
MIC (Streptococcus pneumoniae [21]): 0.016 µg/mL (≈ 0.0214 µM)
MIC (Streptococcus pneumoniae [22]): 4 µg/mL (≈ 5.34 µM)
MIC (Streptococcus pneumoniae [2]): 8 µg/mL (≈ 10.7 µM)
MIC (Streptococcus pneumoniae [23]): > 64 µg/mL
MIC (Streptococcus pneumoniae [24]): 16 µg/mL (≈ 21.4 µM)
MIC (Streptococcus pneumoniae [25]): > 64 µg/mL
MIC (Streptococcus pneumoniae [26]): 8 ng/mL (≈ 0.0107 µM)
MIC (Streptococcus pneumoniae [27]): > 64 µg/mL
MIC (Streptococcus pneumoniae [28]): 1 µg/mL (≈ 1.34 µM)
MIC (Streptococcus pneumoniae [29]): 1 µg/mL (≈ 1.34 µM)
MIC (Streptococcus pneumoniae [30]): 4 µg/mL (≈ 5.34 µM)
MIC (Streptococcus pneumoniae [31]): > 64 µg/mL
MIC (Streptococcus pneumoniae [32]): 8 µg/mL (≈ 10.7 µM)
MIC (Streptococcus pneumoniae [33]): 4 µg/mL (≈ 5.34 µM)
MIC (Streptococcus pneumoniae [34]): > 64 µg/mL
MIC (Streptococcus pneumoniae [35]): > 64 µg/mL
MIC (Streptococcus pneumoniae [36]): > 64 µg/mL
MIC (Streptococcus pneumoniae [37]): 0.25 µg/mL (≈ 0.334 µM)
MIC (Streptococcus pneumoniae [38]): > 64 µg/mL
MIC (Streptococcus pneumoniae [5]): 4 µg/mL (≈ 5.34 µM)
MIC (Streptococcus pneumoniae [6]): 0.016 µg/mL (≈ 0.0214 µM)
MIC (Streptococcus pneumoniae [39]): > 64 µg/mL
MIC (Streptococcus pneumoniae [8]): 0.03 µg/mL (≈ 0.0401 µM)
MIC (Streptococcus pneumoniae [40]): > 64 µg/mL
MIC (Streptococcus pneumoniae [9]): > 64 µg/mL
MIC (Streptococcus pneumoniae [41]): > 64 µg/mL
MIC (Streptococcus pneumoniae [42]): 4 µg/mL (≈ 5.34 µM)
MIC (Streptococcus pneumoniae [43]): > 64 µg/mL
MIC (Streptococcus pneumoniae [44]): > 64 µg/mL
MIC (Streptococcus pneumoniae [45]): 2 µg/mL (≈ 2.67 µM)
MIC (Streptococcus pneumoniae [11]): > 64 µg/mL
MIC (Streptococcus pneumoniae [46]): > 64 µg/mL
MIC (Streptococcus pneumoniae [12]): > 64 µg/mL
MIC (Streptococcus pneumoniae [47]): 8 ng/mL (≈ 0.0107 µM)
MIC (Streptococcus pneumoniae [48]): 2 µg/mL (≈ 2.67 µM)
MIC (Streptococcus pneumoniae [49]): 16 µg/mL (≈ 21.4 µM)
MIC (Streptococcus pneumoniae [50]): 0.03 µg/mL (≈ 0.0401 µM)
MIC (Streptococcus pneumoniae [51]): > 64 µg/mL
MIC (Streptococcus pneumoniae [52]): 4 µg/mL (≈ 5.34 µM)
MIC (Streptococcus pneumoniae [53]): > 64 µg/mL
